Results taken from ChEMBL document CHEMBL4689842, “EUbOPEN Chemogenomics Library wave 1” (2021).

Tested on: HEK-293T
Assay: Multiplex assay against HEK293T;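 as to Population Tubulin-Different-Phenotype (%): share of the cells with healthy nuclei that show this phenotype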
Format: toxicity, cell-based
Settings: human
Outline: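 Live cells were stained at seeding with Hoechst33342, BioTracker Green Microtubule Cytoskeleton Dye, MitoTracker Red and Annexin V Alexa Fluor 680, then imaged on a CQ1 microscope at 37°C and 5% CO2 after compound addition. CellPathfinder machine-learning gating split cells into Hoechst high-intensity objects or normal cells. Normal cells were split into healthy, pyknosed or fragmented nuclei, and pyknosed cells into mitotic or apoptotic. Tubulin, mitochondrial-mass and membrane-permeability phenotypes are per cents of healthy-nucleus cells.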

[1] = 12 h, 1 µM, compound concentration 1 uM, replicate 1
[2] = 12 h, 1 µM, compound concentration 1 uM, replicate 2
[3] = 12 h, 10 µM, compound concentration 10 uM, replicate 1
[4] = 12 h, 10 µM, compound concentration 10 uM, replicate 2
[5] = 24 h, 1 µM, compound concentration 1 uM, replicate 1
[6] = 24 h, 1 µM, compound concentration 1 uM, replicate 2
[7] = 24 h, 10 µM, compound concentration 10 uM, replicate 1
[8] = 24 h, 10 µM, compound concentration 10 uM, replicate 2
[9] = 48 h, 1 µM, compound concentration 1 uM, replicate 1
[10] = 48 h, 1 µM, compound concentration 1 uM, replicate 2
[11] = 48 h, 10 µM, compound concentration 10 uM, replicate 1
[12] = 48 h, 10 µM, compound concentration 10 uM, replicate 2

Cn1cc(-c2[nH]c3cc(NC(=O)[C@H](N)C4CCCCC4)cc4c3c2C=NNC4=O)cn1
Population Apoptotic (%) [1]: 40% | Population Fragmented Nuclei (%) [1]: 10% | Population Healthy Nuclei (%) [1]: 26% | Population Hoechst High Intensity Objects (%) [1]: 14% | Population Membrane Permeable-Phenotype (%) [1]: 10% | Population Mitochondria Different-Phenotype (%) [1]: 71% | Population Mitotic Cells (%) [1]: 60% | Population Normal (%) [1]: 85% | Population Pyknosed Nuclei (%) [1]: 62% | Population Tubulin-Different-Phenotype (%) [1]: 42% | Total Cell Count [1]: 344 | Population Apoptotic (%) [2]: 17% | Population Fragmented Nuclei (%) [2]: 6% | Population Healthy Nuclei (%) [2]: 28% | Population Hoechst High Intensity Objects (%) [2]: 6% | Population Membrane Permeable-Phenotype (%) [2]: 11% | Population Mitochondria Different-Phenotype (%) [2]: 7% | Population Mitotic Cells (%) [2]: 82% | Population Normal (%) [2]: 93% | Population Pyknosed Nuclei (%) [2]: 65% | Population Tubulin-Different-Phenotype (%) [2]: 25% | Total Cell Count [2]: 259 | Population Apoptotic (%) [3]: 64% | Population Fragmented Nuclei (%) [3]: 15% | Population Healthy Nuclei (%) [3]: 24% | Population Hoechst High Intensity Objects (%) [3]: 17% | Population Membrane Permeable-Phenotype (%) [3]: 10% | Population Mitochondria Different-Phenotype (%) [3]: 82% | Population Mitotic Cells (%) [3]: 35% | Population Normal (%) [3]: 82% | Population Pyknosed Nuclei (%) [3]: 60% | Population Tubulin-Different-Phenotype (%) [3]: 62% | Total Cell Count [3]: 329 | Population Apoptotic (%) [4]: 42% | Population Fragmented Nuclei (%) [4]: 6% | Population Healthy Nuclei (%) [4]: 17% | Population Hoechst High Intensity Objects (%) [4]: 6% | Population Membrane Permeable-Phenotype (%) [4]: 6% | Population Mitochondria Different-Phenotype (%) [4]: 46% | Population Mitotic Cells (%) [4]: 57% | Population Normal (%) [4]: 93% | Population Pyknosed Nuclei (%) [4]: 75% | Population Tubulin-Different-Phenotype (%) [4]: 66% | Total Cell Count [4]: 180 | Population Apoptotic (%) [5]: 41% | Population Fragmented Nuclei (%) [5]: 13% | Population Healthy Nuclei (%) [5]: 20% | Population Hoechst High Intensity Objects (%) [5]: 19% | Population Membrane Permeable-Phenotype (%) [5]: 5% | Population Mitochondria Different-Phenotype (%) [5]: 62% | Population Mitotic Cells (%) [5]: 58% | Population Normal (%) [5]: 80% | Population Pyknosed Nuclei (%) [5]: 65% | Population Tubulin-Different-Phenotype (%) [5]: 68% | Total Cell Count [5]: 330 | Population Apoptotic (%) [6]: 40% | Population Fragmented Nuclei (%) [6]: 6% | Population Healthy Nuclei (%) [6]: 26% | Population Hoechst High Intensity Objects (%) [6]: 9% | Population Membrane Permeable-Phenotype (%) [6]: 14% | Population Mitochondria Different-Phenotype (%) [6]: 19% | Population Mitotic Cells (%) [6]: 59% | Population Normal (%) [6]: 90% | Population Pyknosed Nuclei (%) [6]: 67% | Population Tubulin-Different-Phenotype (%) [6]: 53% | Total Cell Count [6]: 263 | Population Apoptotic (%) [7]: 74% | Population Fragmented Nuclei (%) [7]: 17% | Population Healthy Nuclei (%) [7]: 13% | Population Hoechst High Intensity Objects (%) [7]: 17% | Population Membrane Permeable-Phenotype (%) [7]: 14% | Population Mitochondria Different-Phenotype (%) [7]: 97% | Population Mitotic Cells (%) [7]: 25% | Population Normal (%) [7]: 82% | Population Pyknosed Nuclei (%) [7]: 69% | Population Tubulin-Different-Phenotype (%) [7]: 82% | Total Cell Count [7]: 311 | Population Apoptotic (%) [8]: 72% | Population Fragmented Nuclei (%) [8]: 6% | Population Healthy Nuclei (%) [8]: 6% | Population Hoechst High Intensity Objects (%) [8]: 12% | Population Membrane Permeable-Phenotype (%) [8]: 0% | Population Mitochondria Different-Phenotype (%) [8]: 70% | Population Mitotic Cells (%) [8]: 27% | Population Normal (%) [8]: 87% | Population Pyknosed Nuclei (%) [8]: 86% | Population Tubulin-Different-Phenotype (%) [8]: 70% | Total Cell Count [8]: 175 | Population Apoptotic (%) [9]: 36% | Population Fragmented Nuclei (%) [9]: 22% | Population Healthy Nuclei (%) [9]: 5% | Population Hoechst High Intensity Objects (%) [9]: 23% | Population Membrane Permeable-Phenotype (%) [9]: 6% | Population Mitochondria Different-Phenotype (%) [9]: 46% | Population Mitotic Cells (%) [9]: 63% | Population Normal (%) [9]: 76% | Population Pyknosed Nuclei (%) [9]: 71% | Population Tubulin-Different-Phenotype (%) [9]: 60% | Total Cell Count [9]: 373 | Population Apoptotic (%) [10]: 52% | Population Fragmented Nuclei (%) [10]: 10% | Population Healthy Nuclei (%) [10]: 14% | Population Hoechst High Intensity Objects (%) [10]: 17% | Population Membrane Permeable-Phenotype (%) [10]: 17% | Population Mitochondria Different-Phenotype (%) [10]: 20% | Population Mitotic Cells (%) [10]: 47% | Population Normal (%) [10]: 82% | Population Pyknosed Nuclei (%) [10]: 75% | Population Tubulin-Different-Phenotype (%) [10]: 64% | Total Cell Count [10]: 278 | Population Apoptotic (%) [11]: 72% | Population Fragmented Nuclei (%) [11]: 20% | Population Healthy Nuclei (%) [11]: 3% | Population Hoechst High Intensity Objects (%) [11]: 20% | Population Membrane Permeable-Phenotype (%) [11]: 11% | Population Mitochondria Different-Phenotype (%) [11]: 77% | Population Mitotic Cells (%) [11]: 27% | Population Normal (%) [11]: 79% | Population Pyknosed Nuclei (%) [11]: 76% | Population Tubulin-Different-Phenotype (%) [11]: 66% | Total Cell Count [11]: 331 | Population Apoptotic (%) [12]: 89% | Population Fragmented Nuclei (%) [12]: 5% | Population Healthy Nuclei (%) [12]: 1% | Population Hoechst High Intensity Objects (%) [12]: 15% | Population Membrane Permeable-Phenotype (%) [12]: 0% | Population Mitochondria Different-Phenotype (%) [12]: 66% | Population Mitotic Cells (%) [12]: 10% | Population Normal (%) [12]: 84% | Population Pyknosed Nuclei (%) [12]: 92% | Total Cell Count [12]: 179
